Source: ChEMBL document CHEMBL3124872, “Discovery and early development of TMC647055, a non-nucleoside inhibitor of the hepatitis C virus NS5B polymerase” (J Med Chem, 2014)

How the values were obtained:
Homo sapiens [1] = assay: Toxicity in human assessed as grade-3 adverse events at 300 to 1250 mg, po bid for 5 days followed by morning dose on day 6; type: organism-based; conditions: in vivo, 120 h
How it was run: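 Oral b.i.d. dosing for 5 days plus a single morning dose on day 6, in a hydroxypropyl-β-cyclodextrin vehicle. Healthy volunteers received 300, 1000 or 1250 mg; HCV genotype 1-infected patients received 500 or 1000 mg. Monitoring covered adverse events graded by severity, laboratory parameters, vital signs, food consumption, appetite and ECG.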

Homo sapiens [2] = assay: Toxicity in HCV genotype 1-infected patient assessed as effect on appetite at 500 to 1000 mg, po bid for 5 days followed by morning dose on day 6; type: organism-based; conditions: in vivo, 120 h
How it was run: (§1)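 HCV genotype 1-infected patients given oral b.i.d. doses of 500 or 1000 mg for 5 days plus a morning dose on day 6, in hydroxypropyl-β-cyclodextrin vehicle; adverse events with grading, laboratory parameters, vital signs, food consumption, appetite and ECG monitored.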

Homo sapiens [3] = assay: Toxicity in human assessed as effect on food consumption at 300 to 1250 mg, po bid for 5 days followed by morning dose on day 6; type: organism-based; conditions: in vivo, 120 h
How it was run: (§2)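 Healthy volunteers given oral b.i.d. doses of 300, 1000 or 1250 mg for 5 days plus a morning dose on day 6, in hydroxypropyl-β-cyclodextrin vehicle; adverse events, laboratory parameters, vital signs, food consumption, appetite, ECG and plasma 4-β-hydroxycholesterol (CYP3A4 induction marker) monitored.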

Homo sapiens [4] = assay: Toxicity in HCV genotype 1-infected patient assessed as grade-3 adverse events at 500 to 1000 mg, po bid for 5 days followed by morning dose on day 6; type: organism-based; conditions: in vivo, 120 h; how it was run: as §1
[5] = Inhibition of His6-tagged Hepatitis C virus Con 1b NS5B delta21 RNA dependent RNA polymerase expressed in Escherichia coli Rosetta 2 (DE3) after 2 hrs by primer-dependent transcription assay in presence of 5'-biotinylated rG13 primer
Hepatitis C virus = assay: Antiviral activity against Hepatitis C virus genotype 1b infected in human assessed as log10 reduction in HCV RNA level at 500 mg, po bid for 5 days followed by morning dose on day 6 relative to control; type: functional, Hepacivirus hominis
How it was run: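 Oral b.i.d. dosing of HCV genotype 1-infected patients at 500 mg or 1000 mg for 5 days, plus a morning dose on day 6, in hydroxypropyl-β-cyclodextrin vehicle. Read-out was the median maximum decrease in plasma HCV RNA from baseline (log10), using patients with HCV RNA data available up to Day 6.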

[6] = Toxicity in rat after 5 days; type: organism-based; conditions: in vivo
Homo sapiens [7] = assay: Toxicity in human assessed as effect on vital signs at 300 to 1250 mg, po bid for 5 days followed by morning dose on day 6; type: organism-based; conditions: in vivo, 120 h; how it was run: as §2
[8] = Binding affinity to Hepatitis C virus genotype 3a NS5B by surface plasmon resonance analysis; parameters: species or system Hepatitis C virus subtype 3a
How it was run: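 Surface plasmon resonance binding to NS5B polymerase of the stated genotype; association and dissociation rate constants measured, from which Kd and residence half-life were derived; median Kd reported.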

For `COc1ccc2c(c1)C=C1Cn3c-2c(C2CCCCC2)c2ccc(cc23)C(=O)NS(=O)(=O)N(C)CCOCCN(C)C1=O` [TMC-647055], the Activity (Homo sapiens [1]) was “Non-toxic”, the Activity (Homo sapiens [2]) was “Non-toxic” and the Activity (Homo sapiens [3]) was “Non-toxic”. For the same compound, the Activity (Homo sapiens [4]) was “Non-toxic”, the IC50 [5] was 34 nM and the FC (Hepatitis C virus) was 3.3. For the same compound, the NOAEL at 120 h [6] was no more than 1000 mg/kg/day, the Activity (Homo sapiens [7]) was “Non-toxic” and the Kd [8] was 6.1 nM.
